The subject of series [1] is Serum. As to the kind of experiment: Metabolic stability in human serum at 1 mg/ml after 3 to 24 hrs by RP-HPLC method. Type of series: ADME, cell-free. The method in brief:
(§1)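 Peptide solution (1 mg/mL, 160 μL) mixed with 400 μL human serum at 37 °C. Aliquots taken at 1, 2, 4, 8, 24 and 48 h were quenched with 15% TFA and centrifuged. Supernatants analysed by LC–MS, following loss of the intact-peptide peak.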

The nature of series [2]: (§2) Antiadhesive activity in alphavbeta3 integrin overexpressing human WM266 cells assessed as inhibition of cell adhesion onto fibronectin preincubated for 30 mins followed by cell seeding on fibronectin measured after 1 hr by crystal violet staining-based assay. Type of series: functional. In short, it runs like this:
(§3)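 Dose–response adhesion: WM266 cells preincubated with increasing peptide concentrations, then seeded on plates precoated with vitronectin or fibronectin (10 μg/mL). Adherent cells quantified after 1 h by crystal violet staining as % of untreated control. IC50 derived from this curve; means ± SE of three independent experiments in triplicate.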

The nature of series [3]: Antimigratory activity in alphavbeta3 integrin overexpressing human WM266 cells at 50 uM after 24 hrs by wound healing assay relative to control. Type of series: functional. The method in brief:
(§4)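 Confluent WM266 monolayers scratched with a pipette tip, washed with PBS, then given medium containing peptide (50 μM). Phase-contrast images taken at 0, 24 and 48 h. Wound width expressed as % of the 0 h value. Three experiments in triplicate.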

Series [4] can be described thus: Antimigratory activity in alphavbeta3 integrin overexpressing human WM266 cells at 50 uM after 48 hrs by wound healing assay relative to control. The format is functional. The method in brief: as §4
Series [5] has as its system WM266. In words: Antiinvasive activity in alphavbeta3 integrin overexpressing human WM266 cells at 50 uM after 18 hrs by Transwell assay relative to control. Type of series: functional, cell-based. In short, it runs like this:
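Transwell inserts (8 μm) coated with ECL Cell Attachment. EDTA-detached WM266 cells (1 × 10^5, serum-free RPMI) with peptide (50 μM) in the upper chamber, 10% FBS RPMI below. Incubated 18 h at 37 °C. Invaded cells formalin-fixed, crystal violet stained and counted in four fields per chamber. Duplicate chambers.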

A short description of series [6]: (§5) Antiadhesive activity in alphavbeta3 integrin overexpressing human WM266 cells assessed as inhibition of cell adhesion onto vitronectin preincubated for 30 mins followed by cell seeding on vitronectin measured after 1 hr by crystal violet staining-based assay. Type of series: functional. The method in brief: as §3
Series [7] can be described thus: (§6) Antiadhesive activity in alphavbeta3 integrin overexpressing human WM266 cells assessed as inhibition of cell binding to anti-alphaVbeta3 antibody at 50 uM after 1 hr by crystal violet staining-based assay relative to control. The following applies: WM266, 1 h. The format is functional. The method in brief: (§7)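 Plates coated with anti-αvβ3 antibody LM609 (10 μg/mL). WM266 cells (1.5 × 10^4/well) incubated with peptide (50 μM) for 1 h. Nonadherent cells washed off, adherent cells measured by crystal violet optical density as % of untreated control. At least three independent experiments in duplicate.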

A further series concerns HeLa. In words: Antiadhesive activity in alphavbeta5 integrin overexpressing human HeLa cells assessed as inhibition of cell binding to anti-alphaVbeta5 antibody at 50 uM by RTCA cell index slope-based assay.
The nature of series [8]: In vivo tumor uptake in CD1 nu/nu athymic mouse xenografted with alphavbeta3 integrin overexpressing human WM266 cells using NIR750 labeled compound at 1 nmol, iv after 3 to 24 hrs by fluorescence molecular tomography. The format is ADME, organism-based, Neoplasm. In short, it runs like this:
(§8)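 Peptides conjugated to VivoTag-S 750 NHS ester. 10 × 10^6 WM266 cells implanted in the right flank of CD1 nu/nu mice, fed alfalfa-free chow. At about 0.5 cm3 tumour volume, 1 nmol conjugate given i.v. (3 mice/group) under isoflurane. Whole-body FMT imaging at 3, 5 and 24 h, reported as tumour ROI counts/energy. Tumours excised at 24 h for ex vivo FMT.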
A general note: Xenograft models place foreign cells or tissue in a host animal.

Series [9] deals with WM266. The series is described as §2. The format is functional. In short, it runs like this:
as §3

A short description of series [10]: Ex vivo tumor uptake in CD1 nu/nu athymic mouse xenografted with alphavbeta3 integrin overexpressing human WM266 cells using NIR750 labeled compound at 1 nmol, iv after 24 hrs by fluorescence molecular tomography. The format is ADME, organism-based, Neoplasm. In short, it runs like this:
as §8

Series [11] concerns WM266. As to the kind of experiment: Antiadhesive activity in alphavbeta3 integrin overexpressing human WM266 cells assessed as inhibition of cell adhesion onto collagen 1 at 50 uM preincubated for 30 mins followed by cell seeding on collagen 1 by RTCA. Type of series: functional, cell-based. In short, it runs like this: (§9)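 WM266 cells (4 × 10^4, RPMI/10% FBS) preincubated 30 min at 4 °C with peptide (50 μM) in adhesion buffer, then seeded on wells coated overnight at 4 °C with 10 μg/mL matrix and blocked with 1.5% BSA. Impedance cell index read every minute over 0–24 h. Adhesion rate taken as slope between two time points, expressed as % of untreated control.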

Series [12] has as its target Integrin alpha-V/beta-3 (Homo sapiens) (UniProt P05106+P06756). As to the kind of experiment: Competitive binding affinity to alphavbeta3 integrin in human WM266 cells using NIR750-labeled compound at 1 nmole after 1 hr in presence of excess of unlabeled compound by DAPI staining-based confocal microscopic method. The format is cell-based. The method in brief: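 WM266 cells on coverslips incubated with 1 nmol NIR750-labelled peptide in DPBS/5% FBS for 1 h at 4 °C. For competition, cells were first preincubated 1 h at 4 °C with 1000-fold excess unlabelled parent. Cells fixed, DAPI-stained and immunostained for αvβ3, then imaged by confocal microscopy. Colocalization scored by Manders' coefficients.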

The nature of series [13]: (§10) Antiadhesive activity in alphavbeta3 integrin overexpressing human WM266 cells assessed as inhibition of cell adhesion onto fibronectin at 50 uM preincubated for 30 mins followed by cell seeding on fibronectin by RTCA relative to control. The format is functional. The method in brief: as §9
Series [14] relates to WM266. The description is as §5. Type of series: functional. The method in brief:
as §3

Series [15] can be described thus: (§11) Antiadhesive activity in alphavbeta3 integrin overexpressing human WM266 cells assessed as inhibition of cell adhesion onto vitronectin at 50 uM preincubated for 30 mins followed by cell seeding on vitronectin by RTCA relative to control. The format is functional. The method in brief:
as §9

Series [16] relates to Serum. As to the kind of experiment: Metabolic stability in human serum at 1 mg/ml after 48 hrs by RP-HPLC method. The format is ADME, cell-free. In short, it runs like this: as §1
For series [17], the system named is WM266. Described as §10. The format is functional. In short, it runs like this:
as §9

For series [18], the system named is WM266. The description is as §6. Type of series: functional. The method in brief:
as §7

The test system of series [19] is WM266. Described as §11. The format is functional. The method in brief: as §9

Consider 3 compounds from ChEMBL document CHEMBL4052821, “Chemical Modification for Proteolytic Stabilization of the Selective αvβ3 Integrin RGDechi Peptide: in Vitro and in Vivo Activities on Malignant Melanoma Cells” (J Med Chem, 2017).

pIC50: −log10 of the molar value. Calls of active or inactive are those of the source. The calls are words filed in the database; no cut-off is given here. Where a SMILES comes first, the peptide text is derived from it.

On to `CSCC[C@H](NC(=O)CC[C@@H]1NC(=O)[C@H](CC(=O)O)NC(=O)CNC(=O)[C@H](CCCNC(=N)N)NC(=O)[C@H](CCCCN)NC1=O)C(=O)N[C@@H](CC(=O)O)C(=O)N[C@@H](CC(=O)O)C(=O)N1CCC[C@H]1C(=O)NCC(=O)N[C@@H](CCCNC(=N)N)C(=O)N[C@@H](CC(N)=O)C(=O)N1CCC[C@H]1C(=O)N[C@@H](Cc1cnc[nH]1)C(=O)N[C@@H](CCCCNC(N)=O)C(=O)NCC(=O)N1CCC[C@H]1C(=O)N[C@@H](C)C(=O)N[C@H](C(=O)O)[C@@H](C)O` (HELM PEPTIDE1{M.D.D.P.G.R.N.P.H.[NC(=O)NCCCC[C@H](N[*:1])C(=O)[*:2]].G.P.A.T}|PEPTIDE2{R.G.D.E.K}$PEPTIDE1,PEPTIDE2,1:R1-4:R3|PEPTIDE2,PEPTIDE2,1:R1-5:R2$$$V2.0), for which the Stability result in the series with Serum [1] is on record as “Unstable”. Besides, the pIC50 (as a rule, the IC50 on a negative log10 scale, so that one unit is a factor of ten) in [2] was 4.28; in [6] it was 4.59. Moreover, the Activity in series [3] was 31%; in series [4] it was 20%. The outcome with WM266 [5] was Active. The inhibition (as a rule, the change of the read-out against control, counted positive when it falls) at 50 µM in series [7] turned out to be 40%. Also, the inhibition result in the series on HeLa is “inactive”. Besides, the Drug uptake result in series [8] was “Active”.

As for `CSCC[C@H](NC(=O)CC[C@@H]1NC(=O)[C@H](CC(=O)O)NC(=O)CNC(=O)[C@H](CCCNC(=N)N)NC(=O)[C@H](CCCCN)NC1=O)C(=O)N[C@@H](CC(=O)O)C(=O)N[C@@H](CC(=O)O)C(=O)N1CCC[C@H]1C(=O)NCC(=O)N[C@@H](CCCNC(=N)N)C(=O)N[C@@H](CC(N)=O)C(=O)N1CCC[C@H]1C(=O)N[C@@H](Cc1cnc[nH]1)C(=O)N[C@@H](CCCCNC(N)=O)C(=O)NCC(=O)N1CCC[C@H]1CN[C@@H](C)C(=O)N[C@H](C(=O)O)[C@@H](C)O` (HELM PEPTIDE1{M.D.D.P.G.R.N.P.H.[NC(=O)NCCCC[C@H](N[*:1])C(=O)[*:2]].G.[C[C@H](NC[C@@H]1CCCN1[*:1])C(=O)N[C@H](C(=O)O)[C@@H](C)O]}|PEPTIDE2{R.G.D.E.K}$PEPTIDE1,PEPTIDE2,1:R1-4:R3|PEPTIDE2,PEPTIDE2,1:R1-5:R2$$$V2.0), the inhibition entry in the series on WM266 [9] and in the series on WM266 [14] was “Dose-dependent effect” each time. Besides, the values for the pIC50 in series [2] and in [6] were 4.68 and 5.28, respectively. In addition, the Activity in series [3] stood at 54%; in [4] it was 33%. For the same compound, the Drug uptake entry in series [10] and in [8] was “Active” throughout. Moreover, the inhibition entry in the series with WM266 [11] and in the series with HeLa was “inactive” in each case. In addition, the result (with WM266 [5]; in series [12]) was Active. Also, the inhibition at 50 µM in series [13] stood at 33%; in [7] it was 40%; in series [15] it was 55%. The Stability result with Serum [16] is “Stable”.

For the compound `N=C(N)NCCC[C@@H]1NC(=O)CNC(=O)[C@H](CC(=O)O)NC(=O)[C@@H](Cc2ccccc2)NC(=O)[C@H](CCCCN)NC1=O`, the result with WM266 [5] was Active. The inhibition entry with WM266 [17], in the series with WM266 [18], with WM266 [19] and with HeLa was “Active” throughout.
